In ChEMBL document CHEMBL4270513, “Replacement of Arg with Nle and modified D-Phe in the core sequence of MSHs, Ac-His-D-Phe-Arg-Trp-NH2, leads to hMC1R selectivity and pigmentation” (Eur J Med Chem, 2018):
Square brackets hold non-standard residues; d marks the D form. Peptide text beside a SMILES is read from it. dPhe(4-CF3) = N[C@H](Cc1ccc(C(F)(F)F)cc1)C(=O)O; dPhe(4-Br) = N[C@H](Cc1ccc(Br)cc1)C(=O)O; Nle = CCCC[C@H](N)C(=O)O

molecular target: Melanocortin receptor 4 (Homo sapiens, UniProt P32245); assay: Displacement of [125I]-[Nle4,d-Phe7]-alpha-MSH from human MC4R expressed in HEK293 cells after 40 mins by gamma counting analysis; assay type: cell-based
Sequence (P32245 whole entry): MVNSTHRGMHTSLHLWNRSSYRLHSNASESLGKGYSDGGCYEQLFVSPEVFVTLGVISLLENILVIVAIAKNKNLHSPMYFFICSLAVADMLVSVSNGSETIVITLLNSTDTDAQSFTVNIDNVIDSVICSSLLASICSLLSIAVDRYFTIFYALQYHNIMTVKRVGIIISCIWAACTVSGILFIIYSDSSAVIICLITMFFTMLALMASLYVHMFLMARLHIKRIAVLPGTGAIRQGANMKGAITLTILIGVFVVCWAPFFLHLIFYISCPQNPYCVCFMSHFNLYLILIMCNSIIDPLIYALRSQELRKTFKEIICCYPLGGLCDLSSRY

Q: How did the IC50 turn out when CCCC[C@H](NC(=O)[C@@H](Cc1ccc(Br)cc1)NC(=O)[C@@H]1CCCN1C(C)=O)C(=O)N[C@@H](Cc1c[nH]c2ccccc12)C(N)=O (Ac-P[dPhe(4-Br)][Nle]W-NH2) was run?
A: Its IC50 is 10 nM.

Q: Which IC50 does the source give for CCCC[C@H](NC(=O)[C@@H](Cc1ccc(C(F)(F)F)cc1)NC(=O)[C@@H]1CCCN1C(C)=O)C(=O)N[C@@H](Cc1c[nH]c2ccccc12)C(N)=O (Ac-P[dPhe(4-CF3)][Nle]W-NH2) here?
A: Its IC50 is 2.1 nM.

molecular target: T1, Melanocortin receptor 3 (Homo sapiens, UniProt P41968); assay: Displacement of [125I]-[Nle4,d-Phe7]-alpha-MSH from human MC3R expressed in HEK293 cells after 40 mins by gamma counting analysis; assay type: cell-based
T1 sequence (P41968 whole entry): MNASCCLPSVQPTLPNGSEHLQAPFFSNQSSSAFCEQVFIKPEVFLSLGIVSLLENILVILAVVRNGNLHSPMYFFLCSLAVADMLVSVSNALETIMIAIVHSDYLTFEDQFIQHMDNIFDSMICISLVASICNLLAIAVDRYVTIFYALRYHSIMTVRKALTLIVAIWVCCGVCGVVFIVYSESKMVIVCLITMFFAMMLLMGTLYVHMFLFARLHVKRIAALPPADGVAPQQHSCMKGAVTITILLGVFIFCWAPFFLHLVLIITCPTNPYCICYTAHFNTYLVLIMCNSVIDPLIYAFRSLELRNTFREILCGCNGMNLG

Q: For CCCC[C@H](NC(=O)[C@@H](Cc1ccc(Br)cc1)NC(=O)[C@@H]1CCCN1C(C)=O)C(=O)N[C@@H](Cc1c[nH]c2ccccc12)C(N)=O (Ac-P[dPhe(4-Br)][Nle]W-NH2), which IC50 is on record?
A: Its IC50 is over 1000 nM.

Q: How did the IC50 turn out when CC(=O)N[C@@H](Cc1cnc[nH]1)C(=O)N[C@H](Cc1ccccc1)C(=O)N[C@@H](CCCN=C(N)N)C(=O)N[C@@H](Cc1c[nH]c2ccccc12)C(N)=O was run?
A: Its IC50 is 63 nM.

Q: Which IC50 does the source give for CCCC[C@H](NC(=O)[C@@H](Cc1ccc(C(F)(F)F)cc1)NC(=O)[C@@H]1CCCN1C(C)=O)C(=O)N[C@@H](Cc1c[nH]c2ccccc12)C(N)=O (Ac-P[dPhe(4-CF3)][Nle]W-NH2) here?
A: The IC50 was over 1000 nM.

molecular target: T1, Melanocortin receptor 3; assay: Agonist activity at human MC3R expressed in HEK293 cells at 10 uM after 3 mins by cAMP assay relative to MT-2; assay type: functional, cell-based
Summary of the method: (§1)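 cAMP produced at a single 10 μM peptide concentration, expressed as % of the response to MT-II run as control; 0% accumulation reported as no activity.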

Q: For CCCC[C@H](NC(=O)[C@@H](Cc1ccc(Br)cc1)NC(=O)[C@@H]1CCCN1C(C)=O)C(=O)N[C@@H](Cc1c[nH]c2ccccc12)C(N)=O (Ac-P[dPhe(4-Br)][Nle]W-NH2), which Activity is on record?
A: Its Activity is 23.1%.

Q: With CCCC[C@H](NC(=O)[C@@H](Cc1ccc(C(F)(F)F)cc1)NC(=O)[C@@H]1CCCN1C(C)=O)C(=O)N[C@@H](Cc1c[nH]c2ccccc12)C(N)=O (Ac-P[dPhe(4-CF3)][Nle]W-NH2) as the compound, how does the Activity read?
A: Its Activity is 0%.

molecular target: T2, Melanocyte-stimulating hormone receptor (Homo sapiens, UniProt Q01726); assay: Agonist activity at human MC1R expressed in HEK293 cells after 3 mins by cAMP assay; assay type: functional, cell-based
Target sequence in this assay (Q01726 whole entry): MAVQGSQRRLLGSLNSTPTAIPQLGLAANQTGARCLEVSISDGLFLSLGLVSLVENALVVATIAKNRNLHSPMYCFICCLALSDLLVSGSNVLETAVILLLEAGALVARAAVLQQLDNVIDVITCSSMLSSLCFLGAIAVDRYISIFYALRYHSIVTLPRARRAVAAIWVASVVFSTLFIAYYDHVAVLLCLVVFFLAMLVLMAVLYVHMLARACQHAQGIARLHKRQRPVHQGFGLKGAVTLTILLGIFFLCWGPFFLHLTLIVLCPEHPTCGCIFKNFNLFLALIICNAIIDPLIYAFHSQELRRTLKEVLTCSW

Q: Which EC50 does the source give for CCCC[C@H](NC(=O)[C@@H](Cc1ccc(Br)cc1)NC(=O)[C@@H]1CCCN1C(C)=O)C(=O)N[C@@H](Cc1c[nH]c2ccccc12)C(N)=O (Ac-P[dPhe(4-Br)][Nle]W-NH2) here?
A: Its EC50 is over 1000 nM.

Q: For CC(=O)N[C@@H](Cc1cnc[nH]1)C(=O)N[C@H](Cc1ccccc1)C(=O)N[C@@H](CCCN=C(N)N)C(=O)N[C@@H](Cc1c[nH]c2ccccc12)C(N)=O, which EC50 is on record?
A: The EC50 was 4.3 nM.

molecular target: T1, Melanocortin receptor 3; assay: Displacement of [125I]-[Nle4,d-Phe7]-alpha-MSH from human MC3R expressed in HEK293 cells at 10 uM after 40 mins by gamma counting analysis relative to control; assay type: cell-based
Summary of the method: (§2)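 Binding efficiency = maximal % displacement of [125I]-NDP-α-MSH observed at 10 μM peptide; 0% displacement at 10 μM scored as no binding.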

Q: Which %max does the source give for CCCC[C@H](NC(=O)[C@@H](Cc1ccc(Br)cc1)NC(=O)[C@@H]1CCCN1C(C)=O)C(=O)N[C@@H](Cc1c[nH]c2ccccc12)C(N)=O (Ac-P[dPhe(4-Br)][Nle]W-NH2) here?
A: Its %max is 76%.

Q: How did the %max turn out when CCCC[C@H](NC(=O)[C@@H](Cc1ccc(C(F)(F)F)cc1)NC(=O)[C@@H]1CCCN1C(C)=O)C(=O)N[C@@H](Cc1c[nH]c2ccccc12)C(N)=O (Ac-P[dPhe(4-CF3)][Nle]W-NH2) was run?
A: Its %max is 33%.

molecular target: T2, Melanocyte-stimulating hormone receptor; assay: Displacement of [125I]-[Nle4,d-Phe7]-alpha-MSH from human MC1R expressed in HEK293 cells at 10 uM after 40 mins by gamma counting analysis relative to control; assay type: cell-based; summary of the method: as §2
Target sequence in this assay (Q01726 whole entry, looked up): as the sequence (Q01726 whole entry) above

Q: Which %max does the source give for CCCC[C@H](NC(=O)[C@@H](Cc1ccc(Br)cc1)NC(=O)[C@@H]1CCCN1C(C)=O)C(=O)N[C@@H](Cc1c[nH]c2ccccc12)C(N)=O (Ac-P[dPhe(4-Br)][Nle]W-NH2) here?
A: Its %max is 30%.

Q: CCCC[C@H](NC(=O)[C@@H](Cc1ccc(C(F)(F)F)cc1)NC(=O)[C@@H]1CCCN1C(C)=O)C(=O)N[C@@H](Cc1c[nH]c2ccccc12)C(N)=O (Ac-P[dPhe(4-CF3)][Nle]W-NH2) was tested. Which %max did it give?
A: Its %max is 0%.

molecular target: T3, Melanocortin receptor 5 (Homo sapiens, UniProt P33032); assay: Agonist activity at human MC5R expressed in HEK293 cells at 10 uM after 3 mins by cAMP assay relative to MT-2; assay type: functional, cell-based; summary of the method: as §1
T3 sequence (P33032 whole entry): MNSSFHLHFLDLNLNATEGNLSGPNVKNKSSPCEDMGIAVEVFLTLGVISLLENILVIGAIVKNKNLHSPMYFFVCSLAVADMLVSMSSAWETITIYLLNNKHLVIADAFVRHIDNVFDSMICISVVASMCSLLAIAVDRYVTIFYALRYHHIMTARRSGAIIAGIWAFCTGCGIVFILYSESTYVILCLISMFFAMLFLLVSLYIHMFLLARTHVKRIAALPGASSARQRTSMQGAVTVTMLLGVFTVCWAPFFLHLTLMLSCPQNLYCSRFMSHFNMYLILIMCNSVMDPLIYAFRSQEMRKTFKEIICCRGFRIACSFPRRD

Q: For CCCC[C@H](NC(=O)[C@@H](Cc1ccc(Br)cc1)NC(=O)[C@@H]1CCCN1C(C)=O)C(=O)N[C@@H](Cc1c[nH]c2ccccc12)C(N)=O (Ac-P[dPhe(4-Br)][Nle]W-NH2), which Activity is on record?
A: The Activity was 0%.

Q: With CCCC[C@H](NC(=O)[C@@H](Cc1ccc(C(F)(F)F)cc1)NC(=O)[C@@H]1CCCN1C(C)=O)C(=O)N[C@@H](Cc1c[nH]c2ccccc12)C(N)=O (Ac-P[dPhe(4-CF3)][Nle]W-NH2) as the compound, how does the Activity read?
A: Its Activity is 0%.

molecular target: T3, Melanocortin receptor 5; assay: Agonist activity at human MC5R expressed in HEK293 cells after 3 mins by cAMP assay; assay type: functional, cell-based

Q: CC(=O)N[C@@H](Cc1cnc[nH]1)C(=O)N[C@H](Cc1ccccc1)C(=O)N[C@@H](CCCN=C(N)N)C(=O)N[C@@H](Cc1c[nH]c2ccccc12)C(N)=O was tested. Which EC50 did it give?
A: Its EC50 is 3.9 nM.

molecular target: T2, Melanocyte-stimulating hormone receptor; assay: Agonist activity at human MC1R expressed in HEK293 cells at 10 uM after 3 mins by cAMP assay relative to MT-2; assay type: functional, cell-based; summary of the method: as §1
Target sequence in this assay (Q01726 whole entry, looked up): as the sequence (Q01726 whole entry) above

Q: Which Activity does the source give for CCCC[C@H](NC(=O)[C@@H](Cc1ccc(Br)cc1)NC(=O)[C@@H]1CCCN1C(C)=O)C(=O)N[C@@H](Cc1c[nH]c2ccccc12)C(N)=O (Ac-P[dPhe(4-Br)][Nle]W-NH2) here?
A: The Activity was 39%.

Q: With CCCC[C@H](NC(=O)[C@@H](Cc1ccc(C(F)(F)F)cc1)NC(=O)[C@@H]1CCCN1C(C)=O)C(=O)N[C@@H](Cc1c[nH]c2ccccc12)C(N)=O (Ac-P[dPhe(4-CF3)][Nle]W-NH2) as the compound, how does the Activity read?
A: Its Activity is 0%.

molecular target: T3, Melanocortin receptor 5; assay: Displacement of [125I]-[Nle4,d-Phe7]-alpha-MSH from human MC5R expressed in HEK293 cells at 10 uM after 40 mins by gamma counting analysis relative to control; assay type: cell-based; summary of the method: as §2

Q: CCCC[C@H](NC(=O)[C@@H](Cc1ccc(Br)cc1)NC(=O)[C@@H]1CCCN1C(C)=O)C(=O)N[C@@H](Cc1c[nH]c2ccccc12)C(N)=O (Ac-P[dPhe(4-Br)][Nle]W-NH2) was tested. Which %max did it give?
A: Its %max is 0%.

Q: How did the %max turn out when CCCC[C@H](NC(=O)[C@@H](Cc1ccc(C(F)(F)F)cc1)NC(=O)[C@@H]1CCCN1C(C)=O)C(=O)N[C@@H](Cc1c[nH]c2ccccc12)C(N)=O (Ac-P[dPhe(4-CF3)][Nle]W-NH2) was run?
A: The %max was 0%.

molecular target: T3, Melanocortin receptor 5; assay: Displacement of [125I]-[Nle4,d-Phe7]-alpha-MSH from human MC5R expressed in HEK293 cells after 40 mins by gamma counting analysis; assay type: cell-based

Q: With CC(=O)N[C@@H](Cc1cnc[nH]1)C(=O)N[C@H](Cc1ccccc1)C(=O)N[C@@H](CCCN=C(N)N)C(=O)N[C@@H](Cc1c[nH]c2ccccc12)C(N)=O as the compound, how does the IC50 read?
A: Its IC50 is 109 nM.

molecular target: T1, Melanocortin receptor 3; assay: Agonist activity at human MC3R expressed in HEK293 cells after 3 mins by cAMP assay; assay type: functional, cell-based

Q: With CCCC[C@H](NC(=O)[C@@H](Cc1ccc(Br)cc1)NC(=O)[C@@H]1CCCN1C(C)=O)C(=O)N[C@@H](Cc1c[nH]c2ccccc12)C(N)=O (Ac-P[dPhe(4-Br)][Nle]W-NH2) as the compound, how does the EC50 read?
A: Its EC50 is over 1000 nM.

Q: CC(=O)N[C@@H](Cc1cnc[nH]1)C(=O)N[C@H](Cc1ccccc1)C(=O)N[C@@H](CCCN=C(N)N)C(=O)N[C@@H](Cc1c[nH]c2ccccc12)C(N)=O was tested. Which EC50 did it give?
A: Its EC50 is 7.1 nM.

molecular target: T2, Melanocyte-stimulating hormone receptor; assay: Displacement of [125I]-[Nle4,d-Phe7]-alpha-MSH from human MC1R expressed in HEK293 cells after 40 mins by gamma counting analysis; assay type: cell-based
Target sequence in this assay (Q01726 whole entry): as above

Q: With CCCC[C@H](NC(=O)[C@@H](Cc1ccc(Br)cc1)NC(=O)[C@@H]1CCCN1C(C)=O)C(=O)N[C@@H](Cc1c[nH]c2ccccc12)C(N)=O (Ac-P[dPhe(4-Br)][Nle]W-NH2) as the compound, how does the IC50 read?
A: Its IC50 is 80 nM.

Q: For CC(=O)N[C@@H](Cc1cnc[nH]1)C(=O)N[C@H](Cc1ccccc1)C(=O)N[C@@H](CCCN=C(N)N)C(=O)N[C@@H](Cc1c[nH]c2ccccc12)C(N)=O, which IC50 is on record?
A: Its IC50 is 105 nM.
